Calls of active or inactive are those of the source. No cut-off for these calls is given here.
Assays:
Nucleic Acid = test: Binding affinity to DNA (unknown origin) assessed as DNA intercalation by UV-visible spectrophotometry in presence of Fe3+; type: nucleic-acid assay
BJ [1] = test: Selectivity index, ratio of IC50 for human BJ cells to IC50 for human K562 cells; type: functional
MRC5 [2] = test: Selectivity index, ratio of IC50 for human MRC5 cells to IC50 for human K562-TAX cells; type: functional
A549 = test: Selectivity index, ratio of IC50 for human BJ cells to IC50 for human A549 cells; type: functional
BJ [3] = test: Selectivity index, ratio of IC50 for human BJ cells to IC50 for human HCT116 cells; type: functional
CCRF-CEM [4] = test: Cytostatic activity against human CCRF-CEM cells after 72 hrs by MTT assay; type: functional, cell-based
Outline: (§1)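 Cells were seeded at 25,000–30,000 per well and pre-incubated for 24 h at 37°C in 5% CO2. Four-fold compound dilutions were added in duplicate and incubated for 72 h. MTT was added for 1–4 h, and formazan was dissolved in 10% aq SDS (pH 5.5) overnight at 37°C. OD was read at 540 nm. IC50 came from dose-response curves, mean ± SD of eight independent experiments.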

[5] = Cytostatic activity against human CEM-DNR cells after 72 hrs by MTT assay; type: functional, cell-based; outline: as §1
[6] = Cytostatic activity against human K562-TAX cells after 72 hrs by MTT assay; type: functional, cell-based; outline: as §1
[7] = Cytostatic activity against human p53-/- HCT116 cells after 72 hrs by MTT assay; type: functional, cell-based; conditions: HCT-116, 72 h; outline: as §1
BJ [8] = test: Cytostatic activity against human BJ cells after 72 hrs by MTT assay; type: ADME, cell-based; outline: as §1
MRC5 [9] = test: Cytostatic activity against human MRC5 cells after 72 hrs by MTT assay; type: ADME, cell-based; conditions: MRC5, 72 h; outline: as §1
CCRF-CEM [10] = test: Induction of apoptosis in human CCRF-CEM cells assessed as mitotic cells at IC50 after 24 hrs by pH3Ser10+ labeling-based flow cytometry; type: functional
CCRF-CEM [11] = test: Induction of apoptosis in human CCRF-CEM cells assessed as mitotic cells at 5 times IC50 after 24 hrs by pH3Ser10+ labeling-based flow cytometry; type: functional
CCRF-CEM [12] = test: Induction of apoptosis in human CCRF-CEM cells assessed as inhibition of RNA synthesis at IC50 after 24 hrs by propidium iodide/BrU staining by flow cytometry; type: functional; design: scale not given: the % may be the effect or the level left
Enterococcus faecalis = test: Antimicrobial activity against Enterococcus faecalis CCM 4224 up to 200 uM after 24 to 48 hrs by broth microdilution method; type: functional, organism-based
Pseudomonas aeruginosa = test: Antimicrobial activity against Pseudomonas aeruginosa CCM 395 up to 200 uM after 24 to 48 hrs by broth microdilution method; type: functional, organism-based
Escherichia coli = test: Antimicrobial activity against multidrug-resistant Escherichia coli C/16702 up to 200 uM after 24 to 48 hrs by broth microdilution method; type: functional, organism-based
[13] = Metal chelating activity of the compound assessed as formation of Fe3+ complex by UV-vis spectrometry; type: physicochemical
[14] = Metal chelating activity of the compound assessed as formation of Ni2+ complex by UV-vis spectrometry; type: physicochemical
[15] = Metal chelating activity of the compound assessed as formation of Ca2+ complex by UV-vis spectrometry; type: physicochemical
[16] = Metal chelating activity of the compound assessed as formation of Fe2+ complex by UV-vis spectrometry; type: physicochemical
[17] = Metal chelating activity of the compound assessed as formation of Cr3+ complex by UV-vis spectrometry; type: physicochemical
CCRF-CEM [18] = test: Induction of apoptosis in human CCRF-CEM cells assessed as inhibition of RNA synthesis after 24 hrs by propidium iodide/BrU staining by flow cytometry; type: functional, cell-based

SMILES	Activity (Nucleic Acid)	Ratio IC50 (BJ [1])	Ratio IC50 (MRC5 [2])	Ratio IC50 (A549)	Ratio IC50 (BJ [3])	IC50 (CCRF-CEM [4]) [nM]	IC50 [5] [nM]	IC50 [6] [nM]	IC50 [7] [nM]	IC50 (BJ [8]) [nM]	IC50 (MRC5 [9]) [nM]	Activity (CCRF-CEM [10]) [%]	Activity (CCRF-CEM [11]) [%]	Activity (CCRF-CEM [12]) [%]	Activity (Enterococcus faecalis)	Activity (Pseudomonas aeruginosa)	Activity (Escherichia coli)	Activity [13]	Activity [14]	Activity [15]	also measured
O=C(N/N=C/c1ccccc1O)c1ccc2c3c(ccc2c1)N1Cc2c(ccc4cc(C(=O)N/N=C/c5ccccc5O)ccc24)N(C3)C1	Active	0.6	0.4	0.3	0.8	360	4250	830	190	270	390	0.62	0.01	59.79	inactive	inactive	inactive	Active	Active	Not Active	Activity [16]: Not Active; Activity [17]: Not Active
O=C(N/N=C/c1nccc2ccccc12)c1ccc2c3c(ccc2c1)N1Cc2c(ccc4cc(C(=O)N/N=C/c5nccc6ccccc56)ccc24)N(C3)C1	Active	121.9	9.9	5.4	5.7	580	6290	10100	25300	> 100000	> 100000	1.65	1.52	44	inactive	inactive	inactive	Active	Active	Not Active	inhibition (CCRF-CEM [18]): Dose-dependent effect; Activity [16]: Not Active; Activity [17]: Not Active
O=C(NN=C(c1ccccn1)c1ccccn1)c1ccc2c3c(ccc2c1)N1Cc2c(ccc4cc(C(=O)NN=C(c5ccccn5)c5ccccn5)ccc24)N(C3)C1	Active	2.4	2.8	0.8	3.4	910	2080	560	780	2090	1030	0.53	1.72	60.37	inactive	inactive	inactive	Active	Active	Not Active	Activity [16]: Not Active; Activity [17]: Not Active
COC(=O)c1ccc(O)c(/C=N/NC(=O)c2ccc3c4c(ccc3c2)N2Cc3c(ccc5cc(C(=O)N/N=C/c6cc(C(=O)OC)ccc6O)ccc35)N(C4)C2)c1	Active	9.4	4.3	7.7	8.9	5620	28200	21200	9470	87400	95400	1.19	0.86	28.66	inactive	inactive	inactive	Active	Active	Not Active	Activity [16]: Not Active; Activity [17]: Not Active
COc1ccc(O)c(/C=N/NC(=O)c2ccc3c4c(ccc3c2)N2Cc3c(ccc5cc(C(=O)N/N=C/c6cc(OC)ccc6O)ccc35)N(C4)C2)c1	Active	357.2	137.7	123.2	622.3	180	2140	210	60	57200	110	0.99	0.67	63.95	inactive	inactive	inactive	Active	Active	Not Active	Activity [16]: Not Active; Activity [17]: Not Active
Cc1ccc(O)c(/C=N/NC(=O)c2ccc3c4c(ccc3c2)N2Cc3c(ccc5cc(C(=O)N/N=C/c6cc(C)ccc6O)ccc35)N(C4)C2)c1	Active	0.5	0.4	0.9	0.8	580	5360	1140	450	690	270	1.04	0.22	33.57	inactive	inactive	inactive	Active	Active	Not Active	Activity [16]: Not Active; Activity [17]: Not Active
O=C(N/N=C/c1cc(F)ccc1O)c1ccc2c3c(ccc2c1)N1Cc2c(ccc4cc(C(=O)N/N=C/c5cc(F)ccc5O)ccc24)N(C3)C1	Active	18.1	17.6	33.6	64.9	1580	4250	2360	810	54100	29000	0.3	0.15	63.13	inactive	inactive	inactive	Active	Active	Not Active	inhibition (CCRF-CEM [18]): Dose-dependent effect; Activity [16]: Not Active; Activity [17]: Not Active
O=C(N/N=C/c1cc(O)ccc1O)c1ccc2c3c(ccc2c1)N1Cc2c(ccc4cc(C(=O)N/N=C/c5cc(O)ccc5O)ccc24)N(C3)C1	Active	8	13.8	20.9	9.1	60	2590	260	120	6550	550	2.34	2.39	48.47	inactive	inactive	inactive	Active	Active	Not Active	Activity [16]: Not Active; Activity [17]: Not Active
